ChEMBL document CHEMBL1125115 (J Med Chem, 1990)
Square brackets hold non-standard residues; d marks the D form. Peptide text beside a SMILES is read from it. GABA = NCCCC(=O)O

Tests used:
[1] = target: Substance-P receptor (Cavia porcellus) (UniProt P30547); experiment: Antagonistic activity against the highly selective tachykinin receptor 1 in guinea pig ileum; format: functional, tissue-based
[2] = target: T1, Substance-K receptor (Rattus norvegicus) (UniProt P16610); experiment: Antagonistic activity against the highly selective tachykinin receptor 2 in rat colon muscularis mucosae; format: functional
T1 sequence (whole entry): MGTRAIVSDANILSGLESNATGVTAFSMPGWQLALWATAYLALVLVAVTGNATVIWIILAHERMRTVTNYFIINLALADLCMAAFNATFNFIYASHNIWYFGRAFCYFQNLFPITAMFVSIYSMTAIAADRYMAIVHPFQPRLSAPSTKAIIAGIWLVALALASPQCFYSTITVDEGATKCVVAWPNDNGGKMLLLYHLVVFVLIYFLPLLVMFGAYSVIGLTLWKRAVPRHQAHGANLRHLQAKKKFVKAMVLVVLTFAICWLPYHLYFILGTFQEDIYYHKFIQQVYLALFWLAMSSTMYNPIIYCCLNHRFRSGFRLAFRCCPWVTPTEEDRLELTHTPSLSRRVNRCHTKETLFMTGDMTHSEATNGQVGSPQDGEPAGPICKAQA
Method in brief: (§1)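 Rat colon muscularis mucosae, isotonic contractions at 35 °C with atropine, mepyramine, methysergide, indomethacin (1 µM each). Dose ratio from rightward shift of agonist concentration-response curve with antagonist present; pKB = log[DR - 1] - log[B], B = molar antagonist concentration.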

[3] = target: T1, Substance-K receptor (Rattus norvegicus); experiment: Antagonistic activity at tachykinin receptor 2 in the rat colon muscularis mucosae; C= Partial agonist; format: functional; settings: filed as partial agonist; method in brief: as §1
Substance-K receptor = target: T2, Substance-K receptor (Rattus norvegicus, UniProt P16610); experiment: Agonist activity was measured at neurokinin-2 receptor in the rat colon muscularis mucosae; format: functional, tissue-based, Muscularis mucosa
T2 sequence (P16610 whole entry): T1 sequence (whole entry)
Method in brief: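 Rat colon muscularis mucosae strip (NK-2); isotonic contractions at 35 °C with atropine, mepyramine, methysergide and indomethacin (each 1 µM). Equipotent molar ratios converted to EC50 using mean EC50 of standard agonist.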

Substance-P receptor = Substance-P receptor (Cavia porcellus, UniProt P30547); experiment: Agonistic activity at neurokinin-1 (NK-1) receptor in guinea pig ileum longitudinal smooth muscle; format: functional, tissue-based
Substance-P receptor, sequence (P30547 whole entry): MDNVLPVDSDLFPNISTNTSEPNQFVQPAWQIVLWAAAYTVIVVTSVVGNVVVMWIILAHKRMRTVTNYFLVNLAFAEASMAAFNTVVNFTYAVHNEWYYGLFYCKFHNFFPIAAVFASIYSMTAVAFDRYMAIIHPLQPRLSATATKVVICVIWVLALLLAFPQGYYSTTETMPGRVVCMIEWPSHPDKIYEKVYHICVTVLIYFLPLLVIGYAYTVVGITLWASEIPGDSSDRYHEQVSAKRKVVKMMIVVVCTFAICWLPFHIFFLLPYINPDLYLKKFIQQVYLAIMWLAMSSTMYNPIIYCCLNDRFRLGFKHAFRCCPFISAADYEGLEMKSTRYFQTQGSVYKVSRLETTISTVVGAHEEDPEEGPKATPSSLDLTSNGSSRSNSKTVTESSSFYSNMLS
Method in brief: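 Guinea pig ileum longitudinal smooth muscle-myenteric plexus strip (NK-1); isotonic contractions at 35 °C with atropine, mepyramine, methysergide and indomethacin (each 1 µM). Equipotent molar ratios converted to EC50 using mean EC50 of standard agonist.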

Substance-P receptor (Cavia porcellus), sequence (P30547 whole entry): as above

| pKB [1] | pKB [2] | pKB [3] | EC50 (Substance-K receptor) | EC50 (Substance-P receptor) | SMILES |
| --- | --- | --- | --- | --- | --- |
| 6.62 | 5.27 |  |  |  | CC(C)C[C@@H](C(=O)NC(Cc1c[nH]c2ccccc12)C(N)=O)N1CCC2(CCCN2C(=O)[C@H](Cc2ccccc2)NC(=O)[C@H](Cc2ccccc2)NC(=O)CCCN)C1=O (stereo partly specified) |
| 5.6 |  | Partial agonist |  |  | CSCC[C@H](NC(=O)[C@H](CC(C)C)N1CCC2(CCCN2C(=O)[C@H](Cc2ccccc2)NC(=O)[C@H](Cc2ccccc2)NC(=O)CCCN)C1=O)C(N)=O (stereo partly specified) |
| < 4.5 | < 4.5 |  |  |  | CNC(=O)[C@H](CC(C)C)N1CCC2(CCCN2C(=O)[C@H](Cc2ccccc2)NC(=O)[C@H](Cc2ccccc2)NC(=O)CCCN)C1=O (stereo partly specified) |
| 5.66 | < 4.5 |  |  |  | CSCC[C@@H](NC(=O)[C@H](CC(C)C)N1CCC2(CCCN2C(=O)[C@H](Cc2ccccc2)NC(=O)[C@H](Cc2ccccc2)NC(=O)CCCN)C1=O)C(N)=O (stereo partly specified) |
| 6.28 | 5.36 |  |  |  | CC(C)C[C@@H](C(=O)N[C@H](Cc1ccccc1)C(N)=O)N1CCC2(CCCN2C(=O)[C@H](Cc2ccccc2)NC(=O)[C@H](Cc2ccccc2)NC(=O)CCCN)C1=O (stereo partly specified) |
| 6.64 | 5.84 |  |  |  | CC(C)C[C@@H](C(=O)NC(CCc1ccccc1)C(N)=O)N1CCC2(CCCN2C(=O)[C@H](Cc2ccccc2)NC(=O)[C@H](Cc2ccccc2)NC(=O)CCCN)C1=O (stereo partly specified) |
| 6.43 | 5.86 |  |  |  | CC(C)C[C@@H](C(=O)N[C@H](CC1CCCCC1)C(N)=O)N1CCC2(CCCN2C(=O)[C@H](Cc2ccccc2)NC(=O)[C@H](Cc2ccccc2)NC(=O)CCCN)C1=O (stereo partly specified) |
|  |  |  | > 16 µM | 4.38 µM | CC(C)C[C@H](NC(=O)CNC(=O)[C@H](Cc1ccccc1)NC(=O)[C@H](Cc1ccccc1)NC(=O)CCCN)C(=O)N[C@@H](Cc1c[nH]c2ccccc12)C(N)=O (H-[GABA]FFGLW-NH2) |
